M1 PAM: human CHRM1 positive allosteric modulation; activation, % at 3 µM; AID 588819; 360,000 compounds, 0.088% hits; P11229; CHO-K1 hM1, Fluo-8 calcium fluorescence, ACh EC20; 0% = ACh EC20, 100% = maximal ACh; in the data active means activation above about 19%, passing the limit was not always enough
CHRM1 agonist: activates human CHRM1 receptor. P11229. CHO-K1 hM1, Fluo-8 calcium fluorescence, agonist mode; 0% DMSO, 100% acetylcholine EC100. activation, % at 3 µM. 360,000 compounds, 0.33% hits. AID 588814;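 active means activation above the run's mean compound activation plus 3 SD, cut at about 16% in these data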;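 further: peak over basal fluorescence ratio within a 140 s kinetic read after compound addition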
TAAR1 antag: antagonists of human TAAR1; Q96RJ0; CHO RD-HGA16 TAAR1, Fluo-8 calcium fluorescence, antagonist; inhibition, % at 3 µM; 360,000 compounds, 1.5% hits; AID 624466;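 active means inhibition above a per-plate cutoff, the mean inhibition of test compounds on that plate plus 3 SD, cut at about 49% in these data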;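 further: 0% = DMSO plus EC80 beta-PEA response and 100% = DMSO alone without agonist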
Target sequence (Q96RJ0 whole entry, looked up): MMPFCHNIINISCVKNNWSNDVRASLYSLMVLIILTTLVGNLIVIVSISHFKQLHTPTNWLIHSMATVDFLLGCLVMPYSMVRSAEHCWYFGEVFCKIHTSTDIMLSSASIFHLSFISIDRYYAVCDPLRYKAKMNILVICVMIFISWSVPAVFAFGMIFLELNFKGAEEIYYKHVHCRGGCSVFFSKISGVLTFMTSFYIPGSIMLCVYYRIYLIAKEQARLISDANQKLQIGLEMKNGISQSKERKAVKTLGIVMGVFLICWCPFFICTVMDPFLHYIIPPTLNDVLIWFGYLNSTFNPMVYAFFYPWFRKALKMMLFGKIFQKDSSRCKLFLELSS
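Test system: hTAAR1-expressing CHO RD-HGA16 cells, Gα16-coupled; Probe or stimulus: EC80 β-phenethylamine stimulus; Compound dosing: single nominal final test compound concentration of 3 µM; Timing: 140 s kinetic read after compound, 140 s after agonist; Signal: Fluo-8 calcium-sensitive fluorescence; Measure: % inhibition of agonist calcium response; Controls: DMSO and EC80 PEA controls.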
TAAR1 agonist: human TAAR1 agonism; CHO RD-HGA16 TAAR1, Fluo-8 calcium fluorescence; vehicle wells 0%, saturating PEA agonist 100%; activation, % at 3 µM; 360,000 compounds, 0.99% hits; AID 624467;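 active means activation above the mean activation of all test compounds in the run plus 3 SD, cut at about 38% in these data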
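System: CHO-derived RD-HGA16 cells with stable Gα16 and human TAAR1 / Times: 17-24 h plating, Fluo-8 75 min 37 °C, 30 min RT / Technique: calcium-sensitive Fluo-8 signal, excitation 470-495, emission 515-575 nm / Measure: % activation relative to PEA EC100 response / Benchmarks: DMSO and PEA EC100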
M1 antag: antagonists of human M1 muscarinic receptor. AID 588852. inhibition, % at 3 µM. CHO-K1 hM1, Fluo-8 calcium fluorescence, ACh EC80 antagonist. 360,000 compounds, 1.3% hits. P11229;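 active means percent inhibition above its own plate's cutoff, namely the mean of that plate's compound wells plus 3 SD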;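 further: peak over basal fluorescence ratio during 140 s after agonist addition; 0% = ACh EC80 plus DMSO and 100% = DMSO alone without agonist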
The depositor's hits bear a star; · = no result given. Sampled rows, rich in hits. Any-hit rate of the full collection: about 3.4%.

SMILES	M1 PAM	CHRM1 agonist	TAAR1 antag	TAAR1 agonist	M1 antag
CCN(CC)CCCNc1ncnc2scc(-c3ccc(F)cc3)c12	-20	-9	-11	1	34*
COc1ccc(OCC(=O)Nc2cccc(-c3nc4ccccc4o3)c2)cc1	0	-5	49*	11	0
COc1ccc(-n2nc(C(=O)NCC(=O)NCCCN3CCCCCC3)c3ccccc3c2=O)cc1Cl	-23	0	-3	3	50*
Cc1ccc(NC(=O)C2(C)CCN2C(=O)c2ccccc2CCc2ccccc2)cc1C (stereo unspecified)	5	-3	-17	-1	-13
O=C(COC(=O)c1c2c(nc3ccccc13)CCCC2)Nc1ccc2c(c1)OCO2	-8	0	54*	8	32*
CC(=O)Oc1ccccc1Cn1c(C)c(C(=O)NCc2cccc([N+](=O)[O-])c2)sc1=O	-19	-8	5	4	23
Cc1ccc(-c2c(C(=O)N/N=C/c3ccc4c(c3)OCO4)nnn2-c2nonc2N)cc1	-9	2	28	26	24
CS(=O)(=O)N1CCN(C(=O)c2cc(-c3ccncc3)nc3ccc(Cl)cc23)CC1	-14	3	35	23	31*
CCN(CC)CCOC(=O)C(c1ccccc1)C1CCCCC1 (stereo unspecified)	-27	-7	-7	8	99*
CCN(CC)CCOC(=O)C(c1ccccc1)c1ccccc1	-25	-5	1	1	96*
NC(=O)COC(=O)c1c2c(nc3ccccc13)CCCC2	4	5	-20	6	4
CC(=O)C1=CCC(c2ccc(Br)cc2)N(S(=O)(=O)c2ccc(C)cc2)C1 (stereo unspecified)	-24	-9	35	0	37*
OC[C@@H]1CN(Cc2ccccc2)C[C@H](n2cnc3c(N4CCN(c5ccccc5)CC4)ncnc32)O1	11	4	28	10	-10
CC(C)=CCCC1=CC[C@H]2[C@@H](C1)C(C(C)C)=CC(=O)[C@@]2(C)O	·	·	-26	12	·
O=C(c1ccco1)N1CCN(C(c2ccccc2Cl)c2nnnn2Cc2cccs2)CC1 (stereo unspecified)	-12	0	59*	27	10
COC(=O)c1cc2c(C)c(C)c3ccccn3c-2c1C(=O)OC	5	-3	63*	17	-5
O=C(O)CC/C(=C\c1cccc(NC(=O)c2ccccc2Cl)c1)c1nc2ccccc2s1	-6	-3	50*	12	19
COc1ccc(N2C(=O)c3n[nH]c(C(C)C)c3C2c2ccccc2)cc1 (stereo unspecified)	·	·	-34	-1	·
Cc1ccccc1Cn1c(C)c(C(=O)NCc2cccc(Cl)c2)sc1=O	7	0	14	7	-8
COc1cc(C(O)c2nc(-c3cccc(NC(C)=O)c3)cs2)ccc1F (stereo unspecified)	-3	2	17	10	8
CN1CCN(C(=O)c2cc3c(c(-c4cccc(C#CC(C)(C)O)c4)n2)[C@H](CCO)N(S(=O)C(C)(C)C)C3)CC1 (stereo partly specified)	-8	0	6	1	-7
Nc1ccc2nc3c(=O)n(CCc4ccccc4)c(=O)[nH]c3nc2c1	-7	53*	24	56*	22
COc1ccc(-c2cc(C(=O)N(C)Cc3nc4ccccc4c(=O)[nH]3)c3ccccc3n2)cc1OC	-12	0	59*	11	33*
COc1cc(CCN(C(=O)c2cc3ccccc3[nH]2)C(c2ccccn2)c2nc3ccccc3[nH]2)cc(OC)c1 (stereo unspecified)	2	0	16	3	-25
CCCCOCCCNC(=O)C[C@H]1C[C@@]2(C(=O)OC)C(=C[C@H](C(C)(C)C)O[C@@H]2C)N(CCC2=CCCCC2)C1=O	·	·	-26	-2	·
SMILES	M1 PAM	CHRM1 agonist	TAAR1 antag	TAAR1 agonist	M1 antag
COc1ccc(-c2n(CC(=O)OC3CC(C)CCC3C(C)C)c3ccccc3[n+]2C)cc1 (stereo unspecified)	-24	-10	14	0	28*
OC(CCN1CCCCC1)(c1ccccc1)C1C[C@@H]2C=C[C@H]1C2 (stereo partly specified)	-26	-9	-4	2	99*
Cn1ncc2c(NCCO)nc(Cl)nc21	8	0	2	2	-9
CCCCNC(=O)C[C@@H]1C[C@@]2(C(=O)OCC)CCCC=C2N(CCC2=CCCCC2)C1=O	·	·	-36	-2	·
CCOC(=O)C1CCCN(Cc2nc3ccc([N+](=O)[O-])cc3c(=O)n2-c2ccc(OC)cc2OC)C1 (stereo unspecified)	-26	54*	69*	46*	51*
O=S1(=O)CC=C(CSc2nc3ccccc3[nH]2)C1	-19	-11	-7	6	26*
Cc1c(CCOC(=O)c2ccccc2)sc[n+]1Cc1ccccc1	-22	-9	3	0	98*
CCN(CC)C(=S)SCC(=O)c1ccc(F)cc1	-4	-1	5	1	24*
C[C@@H]1CN([C@@H](C)CO)C(=O)CCCn2cc(nn2)CO[C@H]1CN(C)C(=O)Nc1ccc2c(c1)OCO2	·	·	-2	2	·
COc1ccc(-c2cc(C(=O)Nc3ccccc3O)c3ccccc3n2)cc1OC	-17	-1	34	14	18
O=C(CN1CCc2ccccc2C1)Nc1ccccc1F	3	-4	-14	5	-10
COc1ccc(C2CC(=O)C(c3cccc(Cl)c3)=CN2Cc2ccccc2)cc1 (stereo unspecified)	·	·	-14	6	·
COC(=O)c1sc2ncn(CC(=O)NCCc3ccc(OC)c(OC)c3)c(=O)c2c1C	11	-4	-9	0	-4
CCc1nc2ccc(C(=O)NCCNC(C)=O)cn2c1N(C)CCCc1ccccc1	-21	-6	-19	2	12
CCOc1cc2c(c3c1C(c1ccccc1)N(S(=O)(=O)c1ccc(C)cc1)C3)C(=O)C=CC2=O (stereo unspecified)	7	0	49	2	4
COc1ccc(/C=C/C(=O)OCC(=O)N2CC(=O)Nc3ccccc32)cc1	5	-6	-9	1	-2
COc1ccc(OC)c(/C=N/NC(=O)CCN2CCN(C(c3ccccc3)c3ccccc3)CC2)c1	-26	-11	-13	6	48*
O=C(c1cc(-c2cccnc2)nc2ccc(Cl)cc12)N1CCN(S(=O)(=O)c2cccs2)CC1	-13	-2	51*	10	31
Cc1nc2nc(SCC(=O)NCCCN3CCCCCC3)nn2c(C)c1Cc1ccccc1Cl	-24	-5	-14	0	100*
Cc1cccn2c(/C=N/OCc3cccc(F)c3)c(-c3ccc(Cl)cc3)nc12	5	0	-7	1	-27
